Calls of active or inactive are those of the source. The rule behind the calls is not given here.
Assays:
Salmonella typhimurium [1] = assay: Mutagenic activity in Salmonella typhimurium TA98 at 3.1 to 250 ug/plate by Ames test in presence of mouse liver S9 fraction; format: toxicity, organism-based; conditions: salmonella enterica subsp. enterica serovar typhimurium
Method in brief: (§1)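 Ames plate-incorporation assay with S. typhimurium TA98 in Vogel-Bonner E minimal glucose agar. Toxicity toward the bacteria was checked first. DMSO solutions were run in triplicate at five consecutive third-dilutions, starting at the highest non-toxic dose. Positive controls were 4-nitro-o-phenylenediamine (20.0 μg/plate) and 2-aminofluorene (10.0 μg/plate); DMSO was the negative control. Revertants were counted manually. A compound was called mutagenic when revertants were at least twice the negative control at two or more consecutive doses.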

Salmonella typhimurium [2] = assay: Mutagenic activity in Salmonella typhimurium TA100 at 0.06 to 5 ug/plate by Ames test; format: toxicity, organism-based; conditions: salmonella enterica subsp. enterica serovar typhimurium
Method in brief: (§2)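 Direct plate incubation on minimal glucose agar (Vogel-Bonner E). Compound toxicity to the bacteria was checked first. DMSO solutions were tested at five consecutive 3-fold dilutions, starting from the highest non-toxic dose, in triplicate, without metabolic activation. DMSO served as negative control. Revertants were counted manually; mutagenic = revertants at least double the negative control at two or more consecutive doses.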

Salmonella typhimurium [3] = assay: Mutagenic activity in Salmonella typhimurium TA1537 at 0.06 to 5 ug/plate by Ames test in presence of mouse liver S9 fraction; format: toxicity, organism-based; conditions: salmonella enterica subsp. enterica serovar typhimurium
Method in brief: (§3)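 Plate-incorporation Ames test on minimal glucose agar with 500 μL Aroclor-treated mouse liver S9 added. DMSO solutions were tested at five consecutive 3-fold dilutions from the highest non-toxic dose, in triplicate, with a DMSO negative control. Revertants were counted manually; a compound was scored mutagenic when revertants were at least twice the negative control for two or more consecutive doses.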

Trypanosoma cruzi [4] = assay: Antitrypanosomal activity against Trypanosoma cruzi Tulahuen 2 epimastigotes assessed as growth inhibition after 5 days; format: functional, organism-based; conditions: Trypanosoma cruzi, Tulahuen 2, 120 h
Method in brief: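 Epimastigotes were grown axenically at 28 °C in BHI-tryptose with 5% FBS and seeded from a 5–7 day culture at 1 × 10⁶ cells/mL. Drug from a DMSO stock was added (final DMSO ≤0.4%; the control contained 0.4% DMSO). Duplicates were run. A600 was read at day 5, and % inhibition was calculated relative to day-0 and control readings. IC50 = concentration that halves the absorbance ratio.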

[5] = Stability of the compound in eumulgin HRE 40, sodium oleate, soya phosphatidylcholine, cholesterol, and phosphate buffer at pH 7.4 at 4 degC; format: physicochemical
Method in brief: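 Storage stability of the compound in vehicle V2, a microemulsion of surfactant (Eumulgin HRE 40/sodium oleate/soya phosphatidylcholine, 10%), cholesterol oil phase (10%) and pH 7.4 phosphate buffer (80%), followed over 1 week at 4 °C.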

[6] = Stability of the compound in aqueous solution assessed as compound remaining at 1 mM at pH 7.4 after 1 hr by TLC analysis; format: physicochemical; conditions: aqueous solution, pH 7.4; read-out: Stability
Method in brief: (§4)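 DMSO stocks diluted to final 1 mM in KCl·HCl pH 1.0, citrate pH 6.0, Tris·HCl pH 7.4 or borax·HCl pH 9.0 buffer. Incubated 1 h at 37 °C, then ethyl acetate extracts checked by TLC for decomposition products.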

Salmonella typhimurium [7] = assay: Mutagenic activity in Salmonella typhimurium TA1537 at 0.06 to 5 ug/plate by Ames test; format: toxicity, organism-based; conditions: salmonella enterica subsp. enterica serovar typhimurium; method in brief: as §2
[8] = Selectivity index, ratio of IC50 for mouse J774.1 cells to IC50 for Trypanosoma cruzi Sylvio X-10 amastigotes; format: toxicity; conditions: read-out: Ratio IC50
Method in brief: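 J774.1 macrophages grown in DMEM with 10% heat-inactivated FCS and allowed to attach 48 h, then exposed 48 h at 37 °C to 12.5–400.0 μM. Triplicates. MTT 0.1 mg/mL for 3 h, read at 560 nm; IC50 by linear regression against the solvent control. SI = IC50 J774.1 / parasite IC50 (Sylvio X-10 amastigotes or Tulahuen 2 epimastigotes, the latter measured by A600 growth inhibition at day 5).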

[9] = Selectivity index, ratio of IC50 for African green monkey Vero cells to IC50 for Trypanosoma cruzi Sylvio X-10 amastigotes; format: toxicity, cell-based; conditions: read-out: Ratio IC50
Method in brief: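 VERO cytotoxicity: cells exposed 48 h at 37 °C, 5% CO2 to serial dilutions from a maximum of 2000 μM (DMSO stocks; DMSO <0.1% control); growth inhibition read by MTT at 570 nm. Amastigote IC50: Sylvio X-10-infected VERO cells, five doses, infected cells counted among 300 (Giemsa), quadruplicate, three experiments, sigmoidal fit. SI = IC50 VERO / IC50 amastigote.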

Salmonella typhimurium [10] = assay: Mutagenic activity in Salmonella typhimurium TA102 at 0.06 to 5 ug/plate by Ames test in presence of mouse liver S9 fraction; format: toxicity, organism-based; conditions: salmonella enterica subsp. enterica serovar typhimurium; method in brief: as §3
[11] = Selectivity index, ratio of IC50 for human RBC to IC50 for Trypanosoma cruzi Sylvio X-10 amastigotes
Method in brief: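 Hemolysis: washed human erythrocytes (2% w/v in PBS) incubated 24 h at 37 °C with compound at final 50, 100 and 200 μM. Ten replicates per concentration. Hemoglobin release read at 405 nm against water lysis as 100%; amphotericin B 1.5 μM was the positive control. SI = IC50 red cells / parasite IC50 (Sylvio X-10 amastigotes or Tulahuen 2 epimastigotes).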

Trypanosoma cruzi [12] = assay: Antitrypanosomal activity against Trypanosoma cruzi Sylvio X-10 amastigotes infected in African green monkey Vero cells assessed as eradication of amastigotes after 5 days by Giemsa staining-based assay; format: functional, organism-based; conditions: Sylvio X-10, Vero, 120 h
Method in brief: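 VERO cells in RPMI 1640 with 10% hiFCS were allowed to adhere for 24 h at 37 °C in 5% CO₂, then infected with tissue-derived trypomastigotes at 10:1. Free parasites were washed off after 24 h, and cultures were treated at five compound doses (text gives 72 h / 5 days). Cultures were methanol-fixed and Giemsa-stained, and infected cells were counted among 300. Quadruplicates were run in three independent experiments. IC50/IC90 were obtained by sigmoidal regression.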

[13] = Stability of the compound in aqueous solution assessed as compound remaining at 1 mM at pH 6 after 1 hr by TLC analysis; format: physicochemical; conditions: aqueous solution, pH 6; read-out: Stability; method in brief: as §4
Trypanosoma cruzi [14] = assay: Antitrypanosomal activity against Trypanosoma cruzi Sylvio X-10 amastigotes infected in African green monkey Vero cells assessed as eradication of amastigotes at 5 uM after 5 days by optical microscopic analysis; format: functional, organism-based; conditions: in the assay text read “after 72 hrs” for “after 5 days”
Method in brief: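 VERO cells infected with Sylvio X-10 parasites were treated with 5 μM compound and examined by optic microscopy after 72 h of incubation for intracellular amastigotes and trypomastigotes.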

Salmonella typhimurium [15] = assay: Mutagenic activity in Salmonella typhimurium TA98 at 3.1 to 250 ug/plate by Ames test; format: toxicity, organism-based; conditions: salmonella enterica subsp. enterica serovar typhimurium; method in brief: as §1
Salmonella typhimurium [16] = assay: Mutagenic activity in Salmonella typhimurium TA1535 at 0.06 to 5 ug/plate by Ames test in presence of mouse liver S9 fraction; format: toxicity, organism-based; conditions: salmonella enterica subsp. enterica serovar typhimurium; method in brief: as §3
Salmonella typhimurium [17] = assay: Mutagenic activity in Salmonella typhimurium TA1535 at 0.06 to 5 ug/plate by Ames test; format: toxicity, organism-based; conditions: salmonella enterica subsp. enterica serovar typhimurium; method in brief: as §2
Salmonella typhimurium [18] = assay: Mutagenic activity in Salmonella typhimurium TA100 at 0.06 to 5 ug/plate by Ames test in presence of mouse liver S9 fraction; format: toxicity, organism-based; conditions: salmonella enterica subsp. enterica serovar typhimurium; method in brief: as §3
[19] = Stability of the compound in aqueous solution assessed as compound remaining at 1 mM at pH 1 after 1 hr by TLC analysis; format: physicochemical; conditions: read-out: Stability; method in brief: as §4
Trypanosoma cruzi [20] = assay: Antitrypanosomal activity against Trypanosoma cruzi Dm 28c epimastigotes assessed as growth inhibition after 5 days; format: functional, organism-based; conditions: 120 h
Salmonella typhimurium [21] = assay: Mutagenic activity in Salmonella typhimurium TA102 at 0.06 to 5 ug/plate by Ames test; format: toxicity, organism-based; conditions: salmonella enterica subsp. enterica serovar typhimurium; method in brief: as §2
[22] = Stability of the compound in aqueous solution assessed as compound remaining at 1 mM at pH 9 after 1 hr by TLC analysis; format: physicochemical; conditions: aqueous solution, pH 9; read-out: Stability; method in brief: as §4

IC50 (Trypanosoma cruzi [4]): 3.2 µM | Stability [5]: Stable | remaining at 1 h, 1000 µM [6]: > 95% | IC50 (Trypanosoma cruzi [12]): < 0.24 µM | remaining at 1 h, 1000 µM [13]: > 95% | remaining at 1 h, 1000 µM [19]: 90% | IC50 (Trypanosoma cruzi [20]): 4 µM | remaining at 1 h, 1000 µM [22]: > 95%
SMILES: Br.C=CCn1c(-c2ccccc2)cs\c1=N/N=C/C=C/c1ccco1.O
Activity (Salmonella typhimurium [1]): Non-toxic | Activity (Salmonella typhimurium [2]): Non-toxic | Activity (Salmonella typhimurium [3]): Non-toxic | Activity (Salmonella typhimurium [7]): Non-toxic | selectivity ratio [8]: > 120 | selectivity ratio [9]: > 1000 | Activity (Salmonella typhimurium [10]): Non-toxic | Ratio IC50 [11]: > 196 | Activity (Trypanosoma cruzi [14]): Active | Activity (Salmonella typhimurium [15]): Non-toxic | Activity (Salmonella typhimurium [16]): Non-toxic | Activity (Salmonella typhimurium [17]): Non-toxic | Activity (Salmonella typhimurium [18]): Non-toxic | Activity (Salmonella typhimurium [21]): Non-toxic

— ChEMBL document CHEMBL3259808, “Optimization of antitrypanosomatid agents: identification of nonmutagenic drug candidates with in vivo activity” (J Med Chem, 2014)
